Test results: PubChem BioAssay
Records with an inconclusive call do not appear. Active and inactive are the calls of the source.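 The calls were made as follows, unless noted: active = viability increase at or above a cutoff of the median across tested compounds plus 3 SD (cut at about 8.5% in these data, passing the limit was not always enough); inconclusive = some gains above the cutoff, reason not given; inactive = the rest.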

Columns and labels:
[1] = S. cerevisiae growth inhibition in permissive medium (OD615), pilot counter-assay for S. cerevisiae lifespan shortening project, permissive growth control (AID 705;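 active = growth inhibition above 25% in both replicates, a cutoff set 3 SD above the mean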); details: OD615, 24 h, at 10 µM, stronger effect = higher value
Outline: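 System – S. cerevisiae with engineered DeaD lifespan system · Buffer or medium – SC raffinose/galactose permissive medium · Schedule – cells pre-grown 4 h, then 24 h compound exposure, 30 °C humidified · Technique – culture turbidity as optical density at 615 nm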

[2] = S. cerevisiae growth inhibition in restrictive medium, OD615, pilot screen, restrictive growth control, yeast lifespan reduction project (AID 706;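 active = growth inhibition above a set limit, 3 SD over mean compound inhibition, in both replicates, cut at about 43% in these data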;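 also: modified DeaD lifespan yeast strain shifted to restrictive glucose medium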); details: OD615, 48 h, at 10 µM, stronger effect = higher value
Outline: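 Material: engineered S. cerevisiae DeaD strain / Medium: glucose-based CSMM-D restrictive medium / Compound: single dose of 10 µM compound final, 0.25% DMSO / Timing: 4 h pre-incubation, 48 h exposure at 30 °C / Technique: OD615 absorbance reading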

[3] = doxorubicin toxicity protection in MRP-1 cells – H69AR cells, CellTiter-Glo, duplicate, MRP-1 activator project, pilot screen (AID 807); details: H69AR viability with doxorubicin, CellTiter-Glo luminescence; at 10 µM; stronger effect = higher value;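 also: compound pretreatment 18-22 h then 72 h combined with doxorubicin; 0% = doxorubicin alone and 100% = vehicle without doxorubicin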
[4] = viability of HCT116 without oncogenic beta-catenin – human colon tumor cells, pilot screen (AID 823;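 active = cell viability at or below a set limit in both duplicate runs, the limit being the all-compound median minus 4 SD, cut at about 23% in these data, passing the limit was not always enough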;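 also: 0% = wells killed by 20 µM Hyamine and 100% = untreated DMSO cell wells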); details: HCT116 beta-catenin knockout viability, CellTiter-Glo, 60 h; at 10 µM; stronger effect = lower value
[5] = viability of PTEN-null HCT116 cells – cell-based, HCT116 clonal line, CellTiter-Glo, pilot screen (AID 824;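 active = viability at or below 27.92% in each of two runs, the all-compound median minus 4 SD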;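 also: 0% = 20 µM Hyamine control and 100% = vehicle cell control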); details: HCT116 PTEN-deleted viability, 60 h, at 10 µM, stronger effect = lower value
[6] = RAM pathway blockade in budding yeast – dse1pr::URA3 reporter, 5-FOA selection, pilot screen (AID 869;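 active = inhibition over a set limit, the all-compound mean plus 3 SD, in both replicate runs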;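 also: 0% = DMSO wells with no growth and 100% = 10 µM 1-NA-PP1 with full growth; RAM network block rescues cells from 5-FOA so hits raise OD615 growth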); details: S. cerevisiae dse1pr::URA3 5-FOA growth, OD615, 2 d; at 10 µM; stronger effect = higher value; strain carries analog-sensitive mutant Cbk1 kinase
[7] = RAM signaling pathway blockade in yeast – S. cerevisiae, Pdr1DBD-CYC8 efflux-inhibited sensitized strain, primary screen (AID 1298;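 active = RAM network inhibition above 8.4% in each of two replicates, 3 SD over the compound average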;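 also: 0% = DMSO untreated cells without growth and 100% = 10 µM 1-NA-PP1 full growth; higher means more yeast growth rescued from 5-FOA killing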); details: S. cerevisiae cbk1-as DSE1-URA3 strain, 5-FOA growth OD615, 2 d; at 50 µM; stronger effect = higher value

SMILES	growth inhibition [1]	growth inhibition [2]	viability increase [3]	viability [4]	viability [5]	inhibition [6]	RAM network inhibition [7]
CCOc1ccc(NC(=O)c2ccc(N)cc2)cc1	-1.98% (inactive)	-14.4% (inactive)	-2.73% (inactive)	91.8% (inactive)	89.2% (inactive)	2.77% (inactive)	2.88% (inactive)
CC(C)c1ccc(C2CC(=O)N3CN(C)CSC3=C2C#N)cc1 (centres undefined)	4.19% (inactive)	25% (inactive)	-4.3% (inactive)	91.4% (inactive)	93.9% (inactive)	1.75% (inactive)	-0.52% (inactive)
c1ccc(CSc2nnc(-c3ccncc3)o2)cc1	-3.77% (inactive)	9.8% (inactive)	-2.83% (inactive)	109% (inactive)	96.3% (inactive)	0.73% (inactive)	1.96% (inactive)
O=C(C1CCCCC1)N1CCN(c2ncccn2)CC1	-3.77% (inactive)	-0.05% (inactive)	0.21% (inactive)	101% (inactive)	102% (inactive)	1.31% (inactive)	2.41% (inactive)
NCCCC(=O)N1c2ccccc2Sc2ccccc21	-16% (inactive)	3.53% (inactive)	-2.97% (inactive)	73.2% (inactive)	73.9% (inactive)	2.5% (inactive)	0.52% (inactive)
O=C(Cn1c(=O)[nH]c2ccsc2c1=O)NC1CCCCC1	-3.32% (inactive)	-5.46% (inactive)	0.65% (inactive)	94.9% (inactive)	93.9% (inactive)	1.41% (inactive)	-1.43% (inactive)
Cc1ccc(OCC(O)CN2CCN(CC(O)COc3ccc(C)cc3Cl)CC2)c(Cl)c1 (centres undefined)	-5.18% (inactive)	-17.4% (inactive)	-4.02% (inactive)	77.7% (inactive)	81.8% (inactive)	2.03% (inactive)	2.76% (inactive)
COc1ccccc1Nc1nc2ccccc2n1C	-11.6% (inactive)	-24.9% (inactive)	0.31% (inactive)	94.7% (inactive)	94.6% (inactive)	1.44% (inactive)	4.17% (inactive)
O=C(Cn1cc2c(n1)CCCC2)NCCCN1CCN(c2ccccc2F)CC1	-16.9% (inactive)	-6.56% (inactive)	-3.08% (inactive)	89.5% (inactive)	89% (inactive)	0.665% (inactive)	5.8% (inactive)
CCOC(=O)N1CCC(NC(=O)c2ccc3snnc3c2)CC1	-6.44% (inactive)	-4.42% (inactive)	-3.44% (inactive)	98.5% (inactive)	89.7% (inactive)	0.55% (inactive)	4.29% (inactive)
CCNc1nc(C)cc(COC)c1C#N	-6.41% (inactive)	-0.29% (inactive)	-0.27% (inactive)	97.7% (inactive)	102% (inactive)	1.4% (inactive)	-0.06% (inactive)
CCc1c(C)nc(SCCOc2ccc(OC)cc2)[nH]c1=O	-12.6% (inactive)	-9.17% (inactive)	-0.04% (inactive)	108% (inactive)	93.9% (inactive)	-0.015% (inactive)	1.64% (inactive)
CN(Cc1ccccc1)c1nnc(N)s1	0.13% (inactive)	-3.49% (inactive)	-2% (inactive)	105% (inactive)	102% (inactive)	0.935% (inactive)	2.5% (inactive)
O=C1CC(N2CCN(C(c3ccccc3)c3ccccc3)CC2)C(=O)N1 (centres undefined)	-8.31% (inactive)	-9.7% (inactive)	-1.16% (inactive)	102% (inactive)	102% (inactive)	1.03% (inactive)	5.3% (inactive)
Cc1ccccc1-c1noc(-c2cccs2)n1	8.34% (inactive)	6.79% (inactive)	-4.68% (inactive)	94% (inactive)	90.4% (inactive)	2.11% (inactive)	6% (inactive)
CCC1(C)OC(=O)N2CCc3c(C)[nH]c4c(C)ccc(c34)C21C (centres undefined)	-14.7% (inactive)	-17.8% (inactive)	-1.6% (inactive)	95.9% (inactive)	91.3% (inactive)	2.15% (inactive)	1.06% (inactive)
NC(=O)c1ccsc1NC(=O)c1cccs1	-5% (inactive)	-5.65% (inactive)	-2.23% (inactive)	104% (inactive)	92.8% (inactive)	1.59% (inactive)	0.37% (inactive)
CC1CCCCC1NC(=O)c1ccc(CNc2c(N3CCCC3)c(=O)c2=O)cc1 (centres undefined)	-2.63% (inactive)	8.32% (inactive)	-0.12% (inactive)	96.7% (inactive)	90.8% (inactive)	1.01% (inactive)	0.72% (inactive)
CCOC(=O)Cn1c(=O)oc2cc(S(=O)(=O)NC3CCCc4ccccc43)ccc21 (centres undefined)	-9.8% (inactive)	-15.4% (inactive)	-0.67% (inactive)	88.3% (inactive)	92.2% (inactive)	4.13% (inactive)	3.75% (inactive)
O=C(NC1CC1)c1ccc(CS(=O)(=O)c2c(Cl)cccc2Cl)o1	3.79% (inactive)	-6.65% (inactive)	-2.96% (inactive)	105% (inactive)	97.4% (inactive)	0.475% (inactive)	4.31% (inactive)
C=CCOC(=O)c1[nH]c2c(c1C)C(=O)CC(c1cc(OC)c(OC)c(OC)c1)C2 (centres undefined)	1.75% (inactive)	6.24% (inactive)	-0.05% (inactive)	53.4% (inactive)	66.7% (inactive)	3.67% (inactive)	5.97% (inactive)
O=C(c1ccco1)N1CCN(S(=O)(=O)c2cccc3nsnc23)CC1	-10.9% (inactive)	-21.4% (inactive)	-0.16% (inactive)	99% (inactive)	99.7% (inactive)	0.6% (inactive)	5.06% (inactive)
Cc1ccc(NC(=O)CSC2=C(C#N)C(c3ccc4c(c3)OCO4)C3=C(CCCC3=O)N2)c(C)c1 (centres undefined)	21.3% (inactive)	59.1% (active)	-5.27% (inactive)	73.7% (inactive)	72.7% (inactive)	1.4% (inactive)	5.06% (inactive)
COC(=O)C1=C(C)N(Cc2cccnc2)C(=O)C1	-10.7% (inactive)	-8.8% (inactive)	-1.77% (inactive)	98.7% (inactive)	102% (inactive)	2.84% (inactive)	5.02% (inactive)

SMILES	growth inhibition [1]	growth inhibition [2]	viability increase [3]	viability [4]	viability [5]	inhibition [6]	RAM network inhibition [7]
CCN1CCN(CCCNC(=O)c2ccc3c(c2)NC(=O)c2ccccc2S3)CC1	-15.9% (inactive)	-14.5% (inactive)	-2.37% (inactive)	90.6% (inactive)	95.4% (inactive)	0.905% (inactive)	5.84% (inactive)
CN(CC(=O)NC1CCCc2ccccc21)S(=O)(=O)c1ccc2c(c1)c(=O)n(C)c(=O)n2C (centres undefined)	-9.17% (inactive)	-10.7% (inactive)	-3.54% (inactive)	95.3% (inactive)	94% (inactive)	2.24% (inactive)	1.42% (inactive)
CCOC(=O)c1ccc(Nc2cc(C)nc(-c3ccccc3O)n2)cc1	-6.03% (inactive)	-3.53% (inactive)	1.42% (inactive)	78.5% (inactive)	75.8% (inactive)	-0.345% (inactive)	1.54% (inactive)
COc1ccc(OCC(=O)OCCN2C(=O)c3ccccc3C2=O)cc1	3.16% (inactive)	-3.81% (inactive)	-0.31% (inactive)	101% (inactive)	106% (inactive)	0.97% (inactive)	8.21% (inactive)
CCC(=NCCc1ccccc1)C1=C(O)CCC1=O	3.04% (inactive)	-0.44% (inactive)	-2.05% (inactive)	98.3% (inactive)	98.8% (inactive)	0.325% (inactive)	2.13% (inactive)
CN(C)c1oc(-c2ccccc2Cl)nc1S(=O)(=O)c1ccccc1	-17.1% (inactive)	0.09% (inactive)	-0.11% (inactive)	95.5% (inactive)	93.2% (inactive)	1.2% (inactive)	17% (active)
Cc1ccc(S(=O)(=O)CNC(=O)c2ccccc2)cc1	-4.27% (inactive)	3.26% (inactive)	1.64% (inactive)	97.8% (inactive)	96.8% (inactive)	1.57% (inactive)	0.51% (inactive)
CC1CC(C)CN(C(=O)C(NS(=O)(=O)c2ccc3c(c2)oc(=O)n3C)C(C)C)C1 (centres undefined)	-16% (inactive)	-5.28% (inactive)	-2.67% (inactive)	103% (inactive)	93.6% (inactive)	-0.355% (inactive)	6.92% (inactive)
Cc1ccc(-c2noc(CSc3nnnn3-c3ccccc3)n2)cc1	-16.9% (inactive)	9.4% (inactive)	2.8% (inactive)	88.1% (inactive)	97.8% (inactive)	1.95% (inactive)	7.44% (inactive)
CCOC(=O)C1Cn2c(nc3c(c2=O)C(C)(C)Cc2ccccc2-3)S1 (centres undefined)	-1.77% (inactive)	2.82% (inactive)	0.36% (inactive)	90.2% (inactive)	88.5% (inactive)	3.48% (inactive)	8.31% (inactive)
COC(=O)CN1C(=O)CC(C)(C)Sc2ccccc21	-16.9% (inactive)	-27.1% (inactive)	1.77% (inactive)	103% (inactive)	101% (inactive)	2.17% (inactive)	2.53% (inactive)
CC1=C(C(=O)OCc2ccc3c(c2)OCO3)C(c2ccc(Cl)cc2)NC(=O)N1 (centres undefined)	-4.12% (inactive)	-5.46% (inactive)	-4.91% (inactive)	19.4% (active)	22.3% (active)	1.32% (inactive)	4.12% (inactive)
Cc1ccccc1-n1c(Cn2c(=O)sc3ccccc32)nnc1SCC(=O)Nc1nccs1	-3.9% (inactive)	-13% (inactive)	-5.13% (inactive)	75.2% (inactive)	59.9% (inactive)	2.25% (inactive)	5.86% (inactive)
CCOC(=O)C1CCN(S(=O)(=O)c2ccc3[nH]c(=O)oc3c2)CC1	-10% (inactive)	-5.23% (inactive)	-1.5% (inactive)	97.8% (inactive)	91.1% (inactive)	0.515% (inactive)	2.82% (inactive)
O=C(O)CCC(=O)N1CCc2cc(S(=O)(=O)N3CCC(Cc4ccccc4)CC3)ccc21	-6.24% (inactive)	0.935% (inactive)	-2.63% (inactive)	97.8% (inactive)	82.2% (inactive)	1.47% (inactive)	3.85% (inactive)
COc1ccccc1C1CC(=O)NC(SCC(=O)Nc2ccccc2)=C1C#N (centres undefined)	4.78% (inactive)	-11.8% (inactive)	1.09% (inactive)	93.2% (inactive)	88.2% (inactive)	3.57% (inactive)	1.38% (inactive)
Cc1cnn(C(=O)c2ccccc2Br)c1	3.79% (inactive)	-3.8% (inactive)	-1.43% (inactive)	109% (inactive)	103% (inactive)	-0.355% (inactive)	1.6% (inactive)
COc1ccc(S(=O)(=O)Cc2ccc(C(=O)N3CCN(C4CCCCC4)CC3)o2)cc1	8.67% (inactive)	7.12% (inactive)	-2.58% (inactive)	78.9% (inactive)	90% (inactive)	0.75% (inactive)	-1.9% (inactive)
CCN1CCCC1CNC(=O)Cn1cnc2sc(C)c(S(=O)(=O)N3CCC(C)CC3)c2c1=O (centres undefined)	-4.5% (inactive)	-14.6% (inactive)	-4.44% (inactive)	104% (inactive)	84% (inactive)	2.9% (inactive)	4.06% (inactive)
COc1ccc(C2=NOC(C(=O)Nc3cc(C)nn3-c3ccccc3)C2)cc1OC (centres undefined)	-14.9% (inactive)	-31.2% (inactive)	-0.06% (inactive)	103% (inactive)	97.1% (inactive)	1.11% (inactive)	1.36% (inactive)
O=C1N/C(=N/c2ccccn2)SC1Cc1ccccc1 (centres undefined)	0.405% (inactive)	1.97% (inactive)	0.48% (inactive)	102% (inactive)	93.6% (inactive)	3.98% (inactive)	6.35% (inactive)
Cc1ccccc1NC(=O)c1cnn(-c2ccccc2)c1NC(=O)c1ccco1	-12.6% (inactive)	-3.13% (inactive)	-0.49% (inactive)	103% (inactive)	98.2% (inactive)	0.855% (inactive)	1.65% (inactive)
Cc1cc(Nc2ccccc2F)n2nc(C)nc2n1	-13% (inactive)	-6.23% (inactive)	-1.87% (inactive)	99.2% (inactive)	99.5% (inactive)	1.95% (inactive)	0.37% (inactive)
